From ChEMBL document CHEMBL2169835, “Flavonoid dimers as novel, potent antileishmanial agents” (J Med Chem, 2012) come the findings set out here.

Data set [1] in a line: Cytotoxicity against mouse Peritoneal macrophages cells after 72 hrs by MTS assay. The data set is classed as cell-based. The following applies: Peritoneal macrophage cell. The gist of the method: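 Primary mouse peritoneal elicited macrophages were seeded at 2 × 10^4 cells per well in DMEM with 10% heat-inactivated FBS. They were exposed to graded doses for 72 h at 37 °C in 5% CO2. Survival was read by MTS/PMS tetrazolium reduction (OD 490 nm) relative to untreated control. The IC50 was the concentration halving OD. Results are mean ± SEM of 1–4 independent experiments.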
In general terms: Tetrazolium dyes change colour on reduction, which living cells bring about.

The subject of data set [2] is Leishmania donovani. Nature of the data set: Antimicrobial activity against wild-type Leishmania donovani AG83 promastigote assessed as inhibition of parasite growth after 72 hrs by MTS assay. The data set is classed as functional, organism-based. As to conditions: AG83, 72 h. In a few lines:
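Promastigotes were grown in Schneider's medium pH 6.9 with 10% heat-inactivated FBS at 27 °C, seeded at 1 × 10^5 per well, and exposed to serial concentrations for 72 h at 27 °C. Compounds were in DMSO (≤1% final) or water. MTS:PMS (20:1) was added for 4 h, then OD490 was read.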

A short description of data set [3]: Therapeutic index, ratio of IC50 for mouse Peritoneal macrophages to IC50 for SSG-resistant Leishmania donovani 39 amastigote infected in mouse peritoneal macrophages. The following applies: read-out: Ratio IC50.
Data set [4] relates to Leishmania donovani. Nature of the data set: Antimicrobial activity against SSG-resistant Leishmania donovani 39 promastigote assessed as inhibition of parasite growth after 72 hrs by MTS assay. The data set is classed as functional, organism-based. As to conditions: Leishmania donovani, 39, 72 h. The gist of the method:
(§1)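 Promastigotes were grown in Schneider's medium pH 6.9 with 10% heat-inactivated FBS at 27 °C, seeded at 1 × 10^5 per well, and exposed to serial concentrations for 72 h at 27 °C. Compounds were in DMSO (≤1% final) or water. MTS:PMS (20:1) was added for 4 h, then OD490 was read. Survival was % of untreated control; IC50 = concentration halving OD; N = 1−4.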

The test system of data set [5] is Leishmania donovani. Briefly: Antimicrobial activity against SSG-resistant Leishmania donovani 39 amastigote infected in mouse peritoneal macrophages assessed as inhibition of parasite growth after 72 hrs by Giemsa staining method. It counts as functional, organism-based. The following applies: Leishmania donovani, 39, 72 h. The gist of the method:
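Mouse peritoneal elicited macrophages were seeded on coverslips at 1 × 10^5 cells per well in DMEM with 10% heat-inactivated FBS and left to attach overnight. They were infected overnight with late-log Ld39 promastigotes (parasite:macrophage 20:1) at 37 °C, 5% CO2, then washed. Compounds were applied for 72 h at 37 °C. Giemsa-stained amastigotes per 100 macrophages gave IC50; N = 1−3.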

The subject of another data set is RAW264.7. Nature of the data set: Cytotoxicity against mouse RAW264.7 cells after 72 hrs by MTS assay. The data set is classed as cell-based. The following applies: RAW264.7, 72 h. In a few lines: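 RAW 264.7 murine macrophage line was plated at 1 × 10^4 cells per well in supplemented DMEM. Cells received a graded compound series for 72 h at 37 °C, 5% CO2, with a maximum of 1% DMSO. Viability was measured by MTS with PMS coupling at OD 490 nm, as percent of untreated control. The IC50 was the concentration reducing OD by half, given as mean ± SEM, N = 1–4.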

The test system of data set [6] is Leishmania donovani. Nature of the data set: Antimicrobial activity against pentamidine-resistant Leishmania donovani AG83PentR50 promastigote assessed as inhibition of parasite growth after 72 hrs by MTS assay. The data set is classed as functional, organism-based. The following applies: AG83PentR50, 72 h. In a few lines: as §1

Regarding `O=c1cc(-c2ccc(OCCN(CCOc3ccc(-c4cc(=O)c5ccccc5o4)cc3)Cc3ccncc3)cc2)oc2ccccc12`, the IC50 was more than 58 µM in data set [1], 1.4 µM in the data set with Leishmania donovani [2], more than 50 µM in the data set with Leishmania donovani [4] and 5.8 µM in the data set with Leishmania donovani [5]. The selectivity ratio in data set [3] is more than 10.
Turning to `O=c1cc(-c2ccc(OCCOCCN(CCOCCOc3ccc(-c4cc(=O)c5ccccc5o4)cc3)Cc3ccccn3)cc2)oc2ccccc12`, the IC50 in data set [1] is more than 33 µM; in the data set with Leishmania donovani [2] it was 5 µM; in the data set on Leishmania donovani [4], 4.2 µM; in the data set on Leishmania donovani [5], 4.1 µM; in the data set on RAW264.7 it was 53 µM. In data set [3], the selectivity ratio was more than 8.
With `COc1c(-c2ccc(OCCOCCN(CCOCCOc3ccc(-c4oc5ccccc5c(=O)c4OC)cc3)Cc3ccncc3)cc2)oc2ccccc2c1=O`, the IC50 in data set [1] is more than 50 µM; in the data set with Leishmania donovani [2], 0.98 µM; in the data set with Leishmania donovani [4], 0.98 µM; in the data set on Leishmania donovani [5] it was 5.2 µM. The selectivity ratio in data set [3] is more than 9.6.
As for `N#Cc1cc(CN(CCOCCOc2ccc(-c3cc(=O)c4ccccc4o3)cc2)CCOCCOc2ccc(-c3cc(=O)c4ccccc4o3)cc2)ccn1`, the IC50 in data set [1] was more than 92 µM; with Leishmania donovani [2], 1.1 µM; with Leishmania donovani [4], more than 50 µM; in the data set with Leishmania donovani [5], 7.6 µM. Besides, the selectivity ratio in data set [3] was more than 12.1.
For `O=c1cc(-c2ccc(OCCOCCN(CCOCCOc3ccc(-c4cc(=O)c5cc(F)ccc5o4)cc3)Cc3ccncc3)cc2)oc2ccc(F)cc12`, in that order: more than 100 µM, 0.31 µM, 0.36 µM, 3.1 µM and more than 32.3.
For `O=c1cc(-c2ccccc2OCCOCCN(CCOCCOc2ccccc2-c2cc(=O)c3ccccc3o2)Cc2ccncc2)oc2ccccc12`, in that order: more than 11 µM, 2.3 µM, 4 µM, 7 µM and more than 1.6.
As for `COc1cc(-c2cc(=O)c3ccccc3o2)ccc1OCCOCCN(CCOCCOc1ccc(-c2cc(=O)c3ccccc3o2)cc1OC)Cc1ccncc1`, the IC50 in data set [1] came out at 2.7 µM; with Leishmania donovani [2], 0.63 µM; with Leishmania donovani [4], 0.69 µM.
Regarding `O=c1cc(-c2ccc(OCCOCCN(CCOCCOc3ccc(-c4cc(=O)c5ccccc5o4)cc3)Cc3ccncc3Br)cc2)oc2ccccc12`, the IC50 in data set [1] was more than 100 µM; in the data set on Leishmania donovani [2], 0.65 µM; in the data set on Leishmania donovani [4] it was more than 50 µM; in the data set with Leishmania donovani [5], more than 7.6 µM. Further, in data set [3], the selectivity ratio is more than 13.1.
For `O=c1c(OCCOCCN(CCOCCOc2c(-c3ccccc3)oc3ccccc3c2=O)Cc2ccncc2)c(-c2ccccc2)oc2ccccc12`, in that order: more than 33 µM, 2.5 µM, 3.1 µM, 3.1 µM and more than 10.6.
On to `CCCCCCCCCCCCCCCCOP(=O)([O-])OCC[N+](C)(C)C` [MILTEFOSINE], for which the 50% inhibitory concentration (IC50) in data set [1] amounted to 75.3 µM; in the data set with Leishmania donovani [4], 17.3 µM; in the data set with Leishmania donovani [5], 16 µM; in the data set on Leishmania donovani [6], 9.3 µM; in the data set on RAW264.7, 20 µM.
For `O=c1cc(-c2ccc(OCCOCCN(CCOCCOc3ccc(-c4cc(=O)c5ccccc5o4)cc3)Cc3cccnc3)cc2)oc2ccccc12`, the 50% inhibitory concentration (IC50) is 33.1 µM in data set [1], 0.56 µM with Leishmania donovani [2], 0.98 µM in the data set on Leishmania donovani [4] and 2.4 µM in the data set on Leishmania donovani [5]. In addition, the selectivity ratio in data set [3] was 13.8.
Consider `O=c1cc(-c2ccc(OCCOCCOCCOCCOc3ccc(-c4cc(=O)c5ccc(F)cc5o4)cc3)cc2)oc2cc(F)ccc12`, for which the IC50 was 2.6 µM with Leishmania donovani [2], 2.4 µM with Leishmania donovani [4], 2.3 µM in the data set on Leishmania donovani [6] and more than 200 µM in the data set on RAW264.7.
For `O=c1cc(-c2ccc(OCCOCCNCCOCCOc3ccc(-c4cc(=O)c5ccccc5o4)cc3)cc2)oc2ccccc12` the same measures were 3.3 µM, 2.3 µM, 1.1 µM and 2.1 µM.
Take `O=c1cc(-c2ccc(OCCOCCN(CCOCCOc3ccc(-c4cc(=O)c5ccccc5o4)cc3)Cc3ccnc(Br)c3)cc2)oc2ccccc12`: the IC50 in data set [1] is more than 100 µM; with Leishmania donovani [2], 1.8 µM; in the data set with Leishmania donovani [4], more than 50 µM; in the data set with Leishmania donovani [5], more than 10 µM. The selectivity ratio in data set [3] is more than 10.
As for `O=c1cc(-c2ccc(OCCOCCOCCOCCOCCOCCOc3ccc(-c4cc(=O)c5ccccc5o4)cc3)cc2)oc2ccccc12`, the IC50 with Leishmania donovani [2] turned out to be 4.8 µM; in the data set on Leishmania donovani [4], 4.3 µM; in the data set with Leishmania donovani [6], 4.9 µM; in the data set with RAW264.7 it was 7.1 µM.
Take `Cc1c(-c2ccc(OCCOCCOCCOCCOCCOCCOc3ccc(-c4oc5ccccc5c(=O)c4C)cc3)cc2)oc2ccccc2c1=O`: the IC50 in the data set on Leishmania donovani [2] is 1.9 µM; in the data set on Leishmania donovani [4] it was 2.8 µM; in the data set with Leishmania donovani [6], 2.5 µM; in the data set on RAW264.7, 2.3 µM.
With `O=c1cc(-c2ccc(OCCOCCOCCOCCOCCOCCOCCOCCOCCOCCOCCOCCOCCOc3ccc(-c4cc(=O)c5ccccc5o4)cc3)cc2)oc2ccccc12`, the IC50 with Leishmania donovani [2] was found to be 9.2 µM; with Leishmania donovani [4], 8.2 µM; with Leishmania donovani [6], 7.9 µM; in the data set on RAW264.7 it was 8.4 µM.
As to `Cc1ccc2c(=O)cc(-c3ccc(OCCOCCOCCOCCOCCOCCOc4ccc(-c5cc(=O)c6ccc(C)cc6o5)cc4)cc3)oc2c1`, the IC50 in the data set on Leishmania donovani [2] was 6.7 µM; in the data set with Leishmania donovani [4] it was 5.3 µM; in the data set with Leishmania donovani [6] it was 4.1 µM; with RAW264.7, 5.3 µM.
As for `Cc1c(-c2ccc(OCCOCCOCCOCCOCCOc3ccc(-c4oc5ccccc5c(=O)c4C)cc3)cc2)oc2ccccc2c1=O`, the IC50 in the data set on Leishmania donovani [2] was found to be 4.8 µM; with Leishmania donovani [4] it was 4.2 µM; in the data set on Leishmania donovani [6] it was 4.6 µM; with RAW264.7, 3.1 µM.
In the case of `O=c1cc(-c2ccc(OCCOCCN(CCOCCOc3ccc(-c4cc(=O)c5ccccc5o4)cc3)Cc3ccncn3)cc2)oc2ccccc12`, the half-inhibitory concentration (IC50) is more than 33 µM in data set [1], 0.44 µM in the data set on Leishmania donovani [2], 0.58 µM with Leishmania donovani [4] and 1.4 µM in the data set with Leishmania donovani [5]. Moreover, the selectivity ratio in data set [3] was more than 23.6.
As to `CC(C)(C)OC(=O)N(CCOCCOc1ccc(-c2cc(=O)c3ccccc3o2)cc1)CCOCCOc1ccc(-c2cc(=O)c3ccccc3o2)cc1`, the IC50 in the data set on Leishmania donovani [2] was 3.2 µM; in the data set with Leishmania donovani [4], 1.6 µM; with Leishmania donovani [6], 1.1 µM; in the data set with RAW264.7, more than 100 µM.
`O=c1cc(-c2cccc(OCCOCCN(CCOCCOc3cccc(-c4cc(=O)c5ccccc5o4)c3)Cc3ccncc3)c2)oc2ccccc12`: the IC50 in data set [1] was more than 50 µM; in the data set with Leishmania donovani [2], 0.19 µM; in the data set with Leishmania donovani [4], 0.44 µM; in the data set with Leishmania donovani [5], 2.3 µM. Besides, the selectivity ratio in data set [3] was more than 21.7.
Take `Cc1ccc2oc(-c3ccc(OCCOCCOCCOCCOCCOc4ccc(-c5cc(=O)c6cc(C)ccc6o5)cc4)cc3)cc(=O)c2c1`: the IC50 with Leishmania donovani [2] is more than 24 µM; with Leishmania donovani [4], 4.3 µM; with Leishmania donovani [6], more than 24 µM; with RAW264.7, more than 100 µM.
Turning to `O=C(O)CCC(=O)N(CCOCCOc1ccc(-c2cc(=O)c3ccccc3o2)cc1)CCOCCOc1ccc(-c2cc(=O)c3ccccc3o2)cc1`, the IC50 in the data set on Leishmania donovani [2] was more than 100 µM; with Leishmania donovani [4], more than 100 µM; with Leishmania donovani [6], 27 µM; in the data set with RAW264.7 it was 65 µM.
For `O=c1cc(-c2ccc(OCCOCCOCCOCCOCCOCCOCCOCCOCCOc3ccc(-c4cc(=O)c5ccccc5o4)cc3)cc2)oc2ccccc12`, the IC50 was 9.4 µM in the data set on Leishmania donovani [2], 8.6 µM with Leishmania donovani [4], 10.6 µM with Leishmania donovani [6] and 8.1 µM with RAW264.7.

As a reminder, the IC50 is the concentration at which inhibition is half-maximal.
